How the values were obtained:
Type in all cases: functional
[1] = tested on: Escherichia coli; experiment: Antimicrobial activity against Escherichia coli isolate 339T expressing beta-lactamase KPC2 and PFGE cluster 5 isolated from peritoneal fluid of patient by agar dilution method
Summary of the method: (§1)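 Transformant strains. Plasmids purified from the clinical isolates were electroporated into E. coli DH10B. Transformants were selected on LB agar with 100 μg/ml ampicillin, and colonies were PCR-screened for blaKPC before susceptibility testing.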

[2] = tested on: Escherichia coli; experiment: Antimicrobial activity against Escherichia coli isolate 547T expressing beta-lactamase KPC2 and PFGE cluster 4 isolated from blood of patient by agar dilution method; summary of the method: as §1
[3] = tested on: Escherichia coli; experiment: Antimicrobial activity against Escherichia coli isolate 360 expressing beta-lactamase KPC2, CTX-M-15, OXA-9, TEM and PFGE cluster 1 isolated from urine of patient by agar dilution method; conditions: isolate 360, Urine
Summary of the method: (§2)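 Clinical carbapenem-resistant E. coli isolates collected Feb 2005–Oct 2008. Carbapenem MICs determined by agar dilution following CLSI protocols.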

[4] = tested on: Escherichia coli; experiment: Antimicrobial activity against Escherichia coli isolate 386 expressing beta-lactamase KPC2, CTX-M-15, OXA-9, TEM and PFGE cluster 1 isolated from wound of patient by agar dilution method; summary of the method: as §2
[5] = tested on: Escherichia coli; experiment: Antimicrobial activity against Escherichia coli isolate 543 expressing beta-lactamase KPC2, CTX-M-15, TEM and PFGE cluster 4 isolated from synovial fluid of patient by agar dilution method
Summary of the method: (§3)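 Clinical carbapenem-resistant E. coli isolates from the hospital, February 2005 to October 2008. Carbapenem MICs were determined by agar dilution following CLSI protocols.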

[6] = tested on: Escherichia coli; experiment: Antimicrobial activity against Escherichia coli isolate 339 expressing beta-lactamase KPC2, TEM and PFGE cluster 5 isolated from peritoneal fluid of patient by agar dilution method; summary of the method: as §3
[7] = tested on: Escherichia coli; experiment: Antimicrobial activity against Escherichia coli isolate 329 expressing beta-lactamase KPC2, CTX-M-2, TEM and PFGE cluster 2 isolated from blood of patient by agar dilution method; summary of the method: as §3
[8] = tested on: Escherichia coli; experiment: Antimicrobial activity against Escherichia coli isolate 329T expressing beta-lactamase KPC2 and PFGE cluster 2 isolated from blood of patient by agar dilution method; summary of the method: as §1
[9] = tested on: Escherichia coli; experiment: Antimicrobial activity against Escherichia coli isolate 360T expressing beta-lactamase KPC2, OXA-9 and PFGE cluster 1 isolated from urine of patient by agar dilution method; summary of the method: as §1
[10] = tested on: Escherichia coli; experiment: Antimicrobial activity against Escherichia coli DH10B by Etest; conditions: K-12 DH10B
[11] = tested on: Escherichia coli; experiment: Antimicrobial activity against Escherichia coli isolate 1679 expressing beta-lactamase KPC2, SHV-12, TEM and PFGE cluster 6 isolated from peritoneal fluid of patient by agar dilution method; summary of the method: as §3
[12] = tested on: Escherichia coli; experiment: Antimicrobial activity against Escherichia coli isolate 386T expressing beta-lactamase KPC2, OXA-9 and PFGE cluster 1 isolated from wound of patient by agar dilution method; summary of the method: as §1
[13] = tested on: Escherichia coli; experiment: Antimicrobial activity against Escherichia coli isolate 157T expressing beta-lactamase KPC2 and PFGE cluster 3 isolated from urine of patient by agar dilution method; summary of the method: as §1
[14] = tested on: Escherichia coli; experiment: Antimicrobial activity against Escherichia coli isolate 540 expressing beta-lactamase KPC2, TEM and PFGE cluster 4 isolated from synovial fluid of patient by agar dilution method; summary of the method: as §3
[15] = tested on: Escherichia coli; experiment: Antimicrobial activity against Escherichia coli isolate 547 expressing beta-lactamase KPC2, TEM and PFGE cluster 4 isolated from blood of patient by agar dilution method; summary of the method: as §2
[16] = tested on: Escherichia coli; experiment: Antimicrobial activity against Escherichia coli isolate 543T expressing beta-lactamase KPC2 and PFGE cluster 4 isolated from synovial fluid of patient by agar dilution method; summary of the method: as §1
[17] = tested on: Escherichia coli; experiment: Antimicrobial activity against Escherichia coli isolate 544 expressing beta-lactamase KPC2, TEM and PFGE cluster 4 isolated from abscess of patient by agar dilution method; summary of the method: as §3
[18] = tested on: Escherichia coli; experiment: Antimicrobial activity against Escherichia coli isolate 157 expressing beta-lactamase KPC2, CTX-M-15, TEM and PFGE cluster 3 isolated from urine of patient by agar dilution method; conditions: isolate 157, Urine; summary of the method: as §2
[19] = tested on: Escherichia coli; experiment: Antimicrobial activity against Escherichia coli isolate 1679T expressing beta-lactamase KPC2, TEM and PFGE cluster 6 isolated from peritoneal fluid of patient by agar dilution method; summary of the method: as §1
[20] = tested on: Escherichia coli; experiment: Antimicrobial activity against Escherichia coli DH10B by vitek-2 method in presence of beta-lactamase inhibitor Tazobactam; conditions: K-12 DH10B
Summary of the method: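 Plasmid-free recipient E. coli DH10B, used as the host for electroporation transformants, was tested for susceptibility on the automated Vitek-2 system.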

[21] = tested on: Escherichia coli; experiment: Antimicrobial activity against Escherichia coli isolate 544 expressing beta-lactamase KPC2, TEM and PFGE cluster 4 isolated from abscess of patient by vitek-2 method in presence of beta-lactamase inhibitor Tazobactam
Summary of the method: (§4)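 Antibiotic susceptibility of clinical carbapenem-resistant E. coli isolates (collected Feb 2005–Oct 2008) determined on the automated Vitek-2 system.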

[22] = tested on: Escherichia coli; experiment: Antimicrobial activity against Escherichia coli isolate 329 expressing beta-lactamase KPC2, CTX-M-2, TEM and PFGE cluster 2 isolated from blood of patient by vitek-2 method in presence of beta-lactamase inhibitor Tazobactam; summary of the method: as §4
[23] = tested on: Escherichia coli; experiment: Antimicrobial activity against Escherichia coli isolate 157 expressing beta-lactamase KPC2, CTX-M-15, TEM and PFGE cluster 3 isolated from urine of patient by vitek-2 method in presence of beta-lactamase inhibitor Tazobactam; conditions: isolate 157, Urine; summary of the method: as §4
[24] = tested on: Escherichia coli; experiment: Antimicrobial activity against Escherichia coli isolate 360 expressing beta-lactamase KPC2, CTX-M-15, OXA-9, TEM and PFGE cluster 1 isolated from urine of patient by vitek-2 method in presence of beta-lactamase inhibitor Tazobactam; conditions: isolate 360, Urine; summary of the method: as §4
[25] = tested on: Escherichia coli; experiment: Antimicrobial activity against Escherichia coli isolate 386 expressing beta-lactamase KPC2, CTX-M-15, OXA-9, TEM and PFGE cluster 1 isolated from wound of patient by vitek-2 method in presence of beta-lactamase inhibitor Tazobactam; summary of the method: as §4
[26] = tested on: Escherichia coli; experiment: Antimicrobial activity against Escherichia coli isolate 329T expressing beta-lactamase KPC2 and PFGE cluster 2 isolated from blood of patient by vitek-2 method in presence of beta-lactamase inhibitor Tazobactam
Summary of the method: (§5)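 Transformants were made by electroporating purified plasmids from clinical isolates into E. coli DH10B. They were selected on LB agar with 100 μg/ml ampicillin and PCR-screened for blaKPC. Susceptibility was then tested on Vitek-2.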

[27] = tested on: Escherichia coli; experiment: Antimicrobial activity against Escherichia coli isolate 1679T expressing beta-lactamase KPC2, TEM and PFGE cluster 6 isolated from peritoneal fluid of patient by vitek-2 method in presence of beta-lactamase inhibitor Tazobactam
Summary of the method: (§6)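 Test strains were E. coli DH10B transformants. Plasmids purified from the clinical isolates were electroporated in, transformants selected on LB agar with 100 μg/ml ampicillin, and colonies PCR-screened for blaKPC. Susceptibility of the transformants was then determined by automated Vitek-2 testing.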

[28] = tested on: Escherichia coli; experiment: Antimicrobial activity against Escherichia coli isolate 360T expressing beta-lactamase KPC2, OXA-9 and PFGE cluster 1 isolated from urine of patient by vitek-2 method in presence of beta-lactamase inhibitor Tazobactam; summary of the method: as §6
[29] = tested on: Escherichia coli; experiment: Antimicrobial activity against Escherichia coli isolate 339 expressing beta-lactamase KPC2, TEM and PFGE cluster 5 isolated from peritoneal fluid of patient by vitek-2 method in presence of beta-lactamase inhibitor Tazobactam
Summary of the method: (§7)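 Clinical carbapenem-resistant E. coli isolates collected at one hospital, February 2005 to October 2008. […] Susceptibilities came from automated Vitek-2 testing.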

[30] = tested on: Escherichia coli; experiment: Antimicrobial activity against Escherichia coli isolate 547 expressing beta-lactamase KPC2, TEM and PFGE cluster 4 isolated from blood of patient by vitek-2 method in presence of beta-lactamase inhibitor Tazobactam; summary of the method: as §7
[31] = tested on: Escherichia coli; experiment: Antimicrobial activity against Escherichia coli isolate 386T expressing beta-lactamase KPC2, OXA-9 and PFGE cluster 1 isolated from wound of patient by vitek-2 method in presence of beta-lactamase inhibitor Tazobactam; summary of the method: as §6
[32] = tested on: Escherichia coli; experiment: Antimicrobial activity against Escherichia coli isolate 1679 expressing beta-lactamase KPC2, SHV-12, TEM and PFGE cluster 6 isolated from peritoneal fluid of patient by vitek-2 method in presence of beta-lactamase inhibitor Tazobactam; summary of the method: as §4
[33] = tested on: Escherichia coli; experiment: Antimicrobial activity against Escherichia coli isolate 543 expressing beta-lactamase KPC2, CTX-M-15, TEM and PFGE cluster 4 isolated from synovial fluid of patient by vitek-2 method in presence of beta-lactamase inhibitor Tazobactam; summary of the method: as §4
[34] = tested on: Escherichia coli; experiment: Antimicrobial activity against Escherichia coli isolate 547T expressing beta-lactamase KPC2 and PFGE cluster 4 isolated from blood of patient by vitek-2 method in presence of beta-lactamase inhibitor Tazobactam; summary of the method: as §6
[35] = tested on: Escherichia coli; experiment: Antimicrobial activity against Escherichia coli isolate 540 expressing beta-lactamase KPC2, TEM and PFGE cluster 4 isolated from synovial fluid of patient by vitek-2 method in presence of beta-lactamase inhibitor Tazobactam; summary of the method: as §7
[36] = tested on: Escherichia coli; experiment: Antimicrobial activity against Escherichia coli isolate 543T expressing beta-lactamase KPC2 and PFGE cluster 4 isolated from synovial fluid of patient by vitek-2 method in presence of beta-lactamase inhibitor Tazobactam; summary of the method: as §5
[37] = tested on: Escherichia coli; experiment: Antimicrobial activity against Escherichia coli isolate 339T expressing beta-lactamase KPC2 and PFGE cluster 5 isolated from peritoneal fluid of patient by vitek-2 method in presence of beta-lactamase inhibitor Tazobactam; summary of the method: as §6
[38] = tested on: Escherichia coli; experiment: Antimicrobial activity against Escherichia coli isolate 157T expressing beta-lactamase KPC2 and PFGE cluster 3 isolated from urine of patient by vitek-2 method in presence of beta-lactamase inhibitor Tazobactam; summary of the method: as §5

Measured: MIC

C[C@@H](O)[C@H]1C(=O)N2C(C(=O)O)=C(S[C@@H]3CN[C@H](C(=O)Nc4cccc(C(=O)O)c4)C3)[C@H](C)[C@H]12
16 µg/mL: [5] | [6] | [14] | [17]
32 µg/mL: [7] | [11]
2 µg/mL: [16]
4 µg/mL: [1] | [8] | [13]
8 µg/mL: [3] | [4] | [15] | [18]
1 µg/mL: [9] | [12] | [19]
0.023 µg/mL: [10]
0.25 µg/mL: [2]

C[C@@H](O)[C@H]1C(=O)N2C(C(=O)O)=C(S[C@@H]3CN[C@H](CNS(N)(=O)=O)C3)[C@H](C)[C@H]12 [DORIPENEM]
4 µg/mL: [7]
< 0.5 µg/mL: [2] | [9] | [10] | [12] | [15] | [16]
2 µg/mL: [5] | [18]
0.5 µg/mL: [1] | [19]
1 µg/mL: [3] | [4] | [6] | [8] | [13] | [14] | [17]
8 µg/mL: [11]

CCN1CCN(C(=O)N[C@@H](C(=O)N[C@@H]2C(=O)N3[C@@H]2SC(C)(C)[C@@H]3C(=O)O)c2ccccc2)C(=O)C1=O [PIPERACILLIN]
> 128 µg/mL: [21] | [22] | [23] | [24] | [25] | [26] | [32] | [33] | [36] | [38]
64 µg/mL: [27] | [28] | [29] | [30] | [31] | [34] | [35] | [37]
> 1 µg/mL: [20]
